Compound activity: PubChem, several laboratories
The list is not random: actives were taken first. Their share in the collection is about 12%.
Wee1 stabilizer = inhibitors of human Wee1 degradation; AID 1321; reporter increase, % at 5 µM; actives 1.2% (n = 220,000); HeLa Luc-Wee1K328M stability, luciferase luminescence; 100% = proteasome inhibitor MG132 effect;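 active means activation above the mean of all tested compounds plus 3 SD, set per screening run, cut at about 8.8% in these data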;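 further: cells exposed to compound for 20 h before luminescence read; 0% = DMSO alone and 100% = MG132 at 30 µM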
PKD1 inh = PKD1 (human) kinase inhibition | Q15139 | PKD1 kinase fluorescence polarization assay | inhibition, % (test concentration not listed) | actives 0.056% (n = 200,000) | AID 797
Target sequence (Q15139 whole entry, looked up): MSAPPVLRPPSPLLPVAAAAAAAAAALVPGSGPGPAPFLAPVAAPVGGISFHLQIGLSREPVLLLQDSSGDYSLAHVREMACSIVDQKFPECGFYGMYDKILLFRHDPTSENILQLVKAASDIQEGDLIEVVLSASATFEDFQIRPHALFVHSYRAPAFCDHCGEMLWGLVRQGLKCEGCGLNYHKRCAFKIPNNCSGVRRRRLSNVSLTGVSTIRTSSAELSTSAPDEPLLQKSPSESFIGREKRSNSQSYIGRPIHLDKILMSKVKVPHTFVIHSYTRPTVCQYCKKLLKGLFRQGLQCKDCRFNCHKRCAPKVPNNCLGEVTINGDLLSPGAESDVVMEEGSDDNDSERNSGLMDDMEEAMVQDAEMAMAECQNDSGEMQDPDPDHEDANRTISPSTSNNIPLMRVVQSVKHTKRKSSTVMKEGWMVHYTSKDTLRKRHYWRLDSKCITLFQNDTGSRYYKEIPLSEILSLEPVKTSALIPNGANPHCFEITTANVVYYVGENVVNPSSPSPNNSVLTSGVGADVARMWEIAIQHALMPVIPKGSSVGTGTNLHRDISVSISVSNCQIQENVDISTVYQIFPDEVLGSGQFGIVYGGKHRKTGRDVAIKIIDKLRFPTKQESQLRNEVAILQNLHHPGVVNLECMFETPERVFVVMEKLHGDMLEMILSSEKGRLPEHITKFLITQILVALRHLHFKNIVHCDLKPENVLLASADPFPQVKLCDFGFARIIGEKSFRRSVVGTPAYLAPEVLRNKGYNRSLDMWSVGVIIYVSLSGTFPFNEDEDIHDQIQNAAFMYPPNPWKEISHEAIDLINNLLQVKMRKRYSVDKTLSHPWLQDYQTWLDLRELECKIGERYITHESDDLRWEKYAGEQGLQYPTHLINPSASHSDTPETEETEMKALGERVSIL
Arbovirus inh = blocks arbovirus infection | arbovirus infection cell-based antiviral screen | inhibition, % at 10 µM | actives 0.37% (n = 200,000) | AID 1251; in the data active means inhibition above about 30%
CHOP inh = CHOP inhibition in unfolded protein response | inhibition, % at 10 µM | CHO-K1 CHOP-promoter luciferase, tunicamycin-induced, 15-18 h | actives 3.8% (n = 220,000);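 active means compounds that reduced the stress-induced luciferase reporter signal by more than about 70% of percent inhibition, limit read from the data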;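 further: 0% = tunicamycin plus vehicle and 100% = wells without tunicamycin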
Lmaj promast = Leishmania major promastigote growth inhibition; Leishmania major promastigotes, resazurin fluorescence viability; inhibition, % at 10 µM; actives 9% (n = 200,000);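 further: promastigotes grown with compound for 44 hours at 28 °C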
Rad51 HR inh = Rad51 (human) homologous recombination inhibition; actives 0.085% (n = 200,000); inhibition, % at 10 µM; Q06609; hRad51 DNA strand exchange, fluorescence dequenching;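 active means inhibition above 40% at the single screening dose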;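 further: 0% = DMSO control wells and 100% = blanks with heterologous ssDNA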
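material = hRad51 filaments on single-stranded DNA | reagent = Donor/quencher-labelled 47-bp dsDNA substrate | compound = 10 µM final, single point | schedule = strand-exchange reaction 15 min at room temperature | measured by = fluorescein emission 520 nm, excitation 485 nm | read-out basis = % inhibition versus plate control and blank means | benchmarks = plate controls and plate blanks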
Active calls of the source: *. Unless noted, no stated cut-off is given here; in the data, active means inhibition above about 50%; inactive means the rest.

Results for CCc1ccccc1NC(=S)N(CCOC)C(C)c1ccco1 (stereo not drawn) ?
Wee1 stabilizer: 0; CHOP inh: 18; Rad51 HR inh: 29

Results for O=C(NCc1ccco1)c1cc([N+](=O)[O-])cc([N+](=O)[O-])c1 ?
Wee1 stabilizer: -2; PKD1 inh: -3; Arbovirus inh: -12; CHOP inh: 15; Lmaj promast: 58*; Rad51 HR inh: 24

How did CC(C)(C)C(=O)COC(=O)c1cccc(NC(=O)c2ccco2)c1 do in these assays?
Wee1 stabilizer: -1; PKD1 inh: -25; Arbovirus inh: 3; CHOP inh: 72*; Lmaj promast: -3; Rad51 HR inh: 2

What do the screens show for `CCn1c(SCc2ccccc2)nnc1-c1ccc(S(=O)(=O)N2CCCCC2)cc1`?
Wee1 stabilizer: -1; PKD1 inh: 3; Arbovirus inh: 5; CHOP inh: 48; Lmaj promast: 99*; Rad51 HR inh: 2

What do the screens show for `N#CC(C(=O)NC1CCCCC1)c1nc2ccccc2nc1N1CCN(c2ccc(F)cc2)CC1` (stereo not drawn)?
Wee1 stabilizer: -2; PKD1 inh: 1; Arbovirus inh: -1; CHOP inh: 9; Lmaj promast: -5; Rad51 HR inh: -38

How did Cc1ccccc1N(CC(=O)NCc1ccc2c(c1)OCO2)C(=O)CCC(=O)Nc1ccccn1 do in these assays?
Wee1 stabilizer: 0; PKD1 inh: 9; Arbovirus inh: 4; CHOP inh: 19; Lmaj promast: 61*; Rad51 HR inh: 11

What do the screens show for `Cc1ccc(OCCn2c(NC(=O)c3ccco3)nc3ccccc32)cc1`?
Wee1 stabilizer: 1; PKD1 inh: 1; Arbovirus inh: 1; CHOP inh: 21; Lmaj promast: 27; Rad51 HR inh: 9

Results for CCN(CC)S(=O)(=O)c1cc(NC(=O)c2cc(-c3ccccn3)nc3ccccc23)ccc1C ?
Wee1 stabilizer: -1; PKD1 inh: 0; Arbovirus inh: -9; CHOP inh: 38; Lmaj promast: 53*; Rad51 HR inh: 0

How did Cc1ccc(Nc2nnc(SCn3nnc4ccccc4c3=O)s2)cc1 do in these assays?
Wee1 stabilizer: 1; PKD1 inh: 0; Arbovirus inh: 7; CHOP inh: 51; Lmaj promast: 69*; Rad51 HR inh: 4

Results for O=C(c1ccc(COCC(F)(F)F)o1)N1CCCC1 ?
Wee1 stabilizer: -2; PKD1 inh: -4; Arbovirus inh: -2; CHOP inh: 5; Lmaj promast: -3; Rad51 HR inh: 18

How did COc1ccc(-c2nc(NC(=O)Cn3c(=O)oc4ccccc43)sc2C)cc1 do in these assays?
Wee1 stabilizer: -2; PKD1 inh: 11; Arbovirus inh: 3; CHOP inh: 50; Lmaj promast: 5; Rad51 HR inh: -12

What do the screens show for `S=C(NCc1ccco1)NCC1CCCO1` (stereo not drawn)?
Wee1 stabilizer: 0; PKD1 inh: 0; Arbovirus inh: 2; CHOP inh: 5; Lmaj promast: -3; Rad51 HR inh: 13

Results for COc1ccc(-n2nnc3c(=O)n(CC(=O)Nc4cc(C)on4)cnc32)cc1OC ?
Wee1 stabilizer: 0; PKD1 inh: -3; Arbovirus inh: 8; CHOP inh: -13; Lmaj promast: -5; Rad51 HR inh: -3

How did O=C1OC(c2ccc(F)cc2)=C/C1=C\c1ccc([N+](=O)[O-])o1 do in these assays?
Wee1 stabilizer: 2; PKD1 inh: -2; Arbovirus inh: -34; CHOP inh: 25; Lmaj promast: 100*; Rad51 HR inh: -436

What do the screens show for `COc1ccc(CC(=O)Nc2cccc(S(=O)(=O)N3CCCCCC3)c2)cc1OC`?
Wee1 stabilizer: 4; PKD1 inh: -11; Arbovirus inh: 10; CHOP inh: 71*; Lmaj promast: 84*; Rad51 HR inh: -9

Results for N#Cc1c(N)n(CCc2ccc(F)cc2)c2nc3ccccc3nc12 ?
Wee1 stabilizer: -2; PKD1 inh: 8; Arbovirus inh: 9; CHOP inh: 71*; Lmaj promast: 15; Rad51 HR inh: -11

What do the screens show for `COc1ccc(-n2cccc2/C=C2\C(=N)N3N=C(C(C)C)SC3=NC2=O)cc1`?
Wee1 stabilizer: -1; PKD1 inh: -6; Arbovirus inh: 30*; CHOP inh: 28; Lmaj promast: -12; Rad51 HR inh: -1

Results for Fc1ccc(CNc2nc(-c3ccccc3)nc3ccccc23)cc1 ?
Wee1 stabilizer: 3; PKD1 inh: -3; Arbovirus inh: -5; CHOP inh: 73*; Lmaj promast: 69*; Rad51 HR inh: 2

Results for c1ccc(-c2ccc3ccccc3n2)cc1 ?
Rad51 HR inh: -4

How did COc1ccc(/C=C2/SC(=O)N(CC(O)Cn3c4ccccc4c4ccccc43)C2=O)cc1 (stereo not drawn) do in these assays?
Wee1 stabilizer: 0; PKD1 inh: -4; Arbovirus inh: 3; CHOP inh: 43; Lmaj promast: 5

How did COc1ccccc1N1CCN(/N=C/C=C/c2ccccc2[N+](=O)[O-])CC1 do in these assays?
Wee1 stabilizer: 1; CHOP inh: -11

Results for O=c1[nH]c(SCCOc2ccccc2)nc2ccccc12 ?
Wee1 stabilizer: 2; PKD1 inh: -1; Arbovirus inh: 1; CHOP inh: 77*; Lmaj promast: -4; Rad51 HR inh: 4

How did CC(C)C(c1nnnn1Cc1ccccc1)N1CCc2ccccc2C1 (stereo not drawn) do in these assays?
Wee1 stabilizer: -4; PKD1 inh: 1; Arbovirus inh: -5; CHOP inh: 76*; Lmaj promast: 33; Rad51 HR inh: 0

How did COc1ccc(NC(=O)N(C2CCCCC2)C(C)c2ccco2)c(OC)c1 (stereo not drawn) do in these assays?
Wee1 stabilizer: -1; PKD1 inh: -1; Arbovirus inh: -20; CHOP inh: 58; Lmaj promast: 40; Rad51 HR inh: -4

What do the screens show for `CC1=NN(C(=S)Nc2ccccc2)C(c2ccccc2)C1` (stereo not drawn)?
Wee1 stabilizer: -2; PKD1 inh: -4; Arbovirus inh: 9; CHOP inh: -2; Lmaj promast: 15; Rad51 HR inh: -15

Results for COc1ccc(C(=O)OC/C(O)=C(\C#N)c2nc3ccccc3[nH]2)cc1S(=O)(=O)N1CCOCC1 ?
Wee1 stabilizer: -2; PKD1 inh: 0; Arbovirus inh: 9; CHOP inh: -17; Lmaj promast: -8

Results for COc1ccc(-c2csc(N(CC3CCCO3)C(=O)c3cccs3)n2)cc1 (stereo not drawn) ?
Wee1 stabilizer: 2; PKD1 inh: 9; Arbovirus inh: -8; CHOP inh: 5; Lmaj promast: 82*; Rad51 HR inh: -7
